In article PMC9585524 (ACS Bio & Med Chem Au, 2022):
“Also recorded” adds a separate entry of the source.

Assays:
hSphK2 = target: T1, hSphK2 (Homo sapiens, UniProt Q9NRA0); type: biochemical
T1 sequence (Q9NRA0 1-618 isoform Q9NRA0-2): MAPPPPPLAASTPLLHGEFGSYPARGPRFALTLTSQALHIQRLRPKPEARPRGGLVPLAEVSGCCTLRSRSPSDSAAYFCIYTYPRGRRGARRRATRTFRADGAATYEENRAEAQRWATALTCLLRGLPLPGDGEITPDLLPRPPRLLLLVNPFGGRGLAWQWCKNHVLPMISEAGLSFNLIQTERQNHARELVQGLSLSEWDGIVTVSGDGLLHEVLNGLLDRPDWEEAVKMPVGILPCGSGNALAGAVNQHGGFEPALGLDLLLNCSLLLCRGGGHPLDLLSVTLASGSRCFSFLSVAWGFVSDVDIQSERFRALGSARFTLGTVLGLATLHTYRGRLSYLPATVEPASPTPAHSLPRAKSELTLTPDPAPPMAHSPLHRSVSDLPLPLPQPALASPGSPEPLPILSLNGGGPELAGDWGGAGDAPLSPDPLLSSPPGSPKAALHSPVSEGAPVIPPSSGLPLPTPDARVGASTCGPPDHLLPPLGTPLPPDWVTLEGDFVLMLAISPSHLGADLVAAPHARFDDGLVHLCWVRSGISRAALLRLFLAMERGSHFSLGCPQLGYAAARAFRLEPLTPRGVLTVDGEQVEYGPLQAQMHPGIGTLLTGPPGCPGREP

blood S1P = test: Blood S1P in C57BL/6 mice after a single intraperitoneal dose, LC-MS/MS; type: in vivo; settings: for S1P levels in blood: 5 mg/kg single intraperitoneal injection
Outline: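 Male C57BL/6J mice in groups of four received 5 mg/kg test compound i.p. in 2% hydroxypropyl-β-cyclodextrin, and controls got an equal volume of vehicle. Blood was drawn at set times, with the earliest 1–2 min post-dose. Whole blood (10 μL) was extracted in methanol/chloroform with d7-S1P/d7-sphingosine internal standards (48 °C, 16 h), then treated with KOH/methanol. S1P was quantified by LC-MS/MS MRM (380.4 → 264.4).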

SphK2 in U937 cells = test: FTY720-P levels in U937 cells; type: cell-based, human; settings: 1 μM FTY720 and 14c at 30–1000 nM, Figure 5B, duplicate
Outline: (§1)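 U937 cells were grown in RPMI 1640 with 10% FBS, then moved to 0.5% FBS for 24 h. They were treated 2 h with test compound (30–1000 nM) plus 1 μM FTY720. Pellets (2–3 × 10^6 cells) were extracted in methanol/chloroform with deuterated internal standards and base-treated. S1P and FTY720-P were measured by LC-MS/MS, in duplicate.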

U937 cells = test: S1P levels in U937 cells by LC-MS/MS; type: cell-based, human; settings: varying concentrations of 14c, 2 h, Figure 5A, duplicate
Outline: as §1

estrogen receptors = settings: cited from earlier work

Structure (SMILES)	selectivity for SphK2 over SphK1 (hSphK2)	S1P levels in blood (blood S1P; 4 h post dosing)	S1P levels in blood (blood S1P; after 24 h)	circulating (blood) S1P levels (blood S1P; mice, 5 mg/kg, overall statement)	FTY720-P levels in U937 cells (SphK2 in U937 cells)	S1P levels in U937 cells (U937 cells)	action at estrogen receptors (estrogen receptors)
Cl.N=C(N)N1CCC[C@H]1c1nc(-c2ccc(CCC3CCCCC3)c(C(F)(F)F)c2)no1 [14c, (S)-2-(3-(4-(2-Cyclohexylethyl)-3-(trifluoromethyl)phenyl)-1,2,4-oxadiazol-5-yl)pyrrolidine-1-carboximidamide Hydrochloride]	~200 fold	doubling	returning close to baseline	sustained increase; also recorded: profound increases	concentration-dependent decrease	dose-dependent decrease	
O=C(NCc1ccncc1)C12CC3CC(C1)CC(c1ccc(Cl)cc1)(C3)C2 [compound 1]							tamoxifen-mimetic
